The values below come from PubChem BioAssay AID651575 (The Scripps Research Institute Molecular Screening Center, 2012).

Structures are written as SMILES.

For the test, the system named is Huh-7.5 HCV J6/JFH-1 infection, RT-qPCR viral RNA, 48 h. In words: HCV infectivity inhibition in Huh-7.5 cells, late-stage follow-up, counter-screen for HCV core dimerization inhibitor project, cell-based, RT-qPCR viral RNA, J6/JFH-1, powder samples (AID 651575). In a few lines: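 Material: Huh-7.5 cells infected with HCV genotype 2a J6/JFH-1; also added: HCV 2a J6/JFH-1 virus added together with compound; dosing: 6 tenfold doses, top 100 µM; incubation: 24 h infection with compound, then 48 h compound; signal: Taqman real-time RT-qPCR of HCV RNA, Ct values; repeats: triplicates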
In general terms: Counterscreens check selectivity or assay interference.
With `Cc1ccc(Cc2c(C)nc3nc(SCC(=O)NCCN4CCNCC4)nn3c2C)cc1`, the IC50 was 2 nM.
Regarding `Cc1ccc(Cc2c(C)nc3nc(SCC(=O)NCCN4CCCN(S(=O)(=O)c5ccc(C)cc5)CC4)nn3c2C)cc1`, the IC50 was 4 nM.
As for `Cc1ccc(Cc2c(C)nc3nc(SCC(=O)NCCN4CCCN(S(=O)(=O)c5ccccc5)CC4)nn3c2C)cc1`, the IC50 was 665 nM.
`Cc1ccc(Cc2c(C)nc3nc(SCC(=O)NCCN4CCCN(S(C)(=O)=O)CC4)nn3c2C)cc1`: the IC50 is 1240 nM.
With `Cc1ccc(Cc2c(C)nc3nc(SCC(=O)NCCN4CCN(Cc5ccc(F)cc5)CC4)nn3c2C)cc1` the figure was 32 nM; with `Cc1ccc(Cc2c(CCc3ccccc3)nc3nc(SC(Cc4ccccc4)C(=O)NCCN4CCOCC4)nn3c2C)cc1` (centres undefined), 286 nM.
To `Cc1ccc(Cc2c(C)nc3nc(SCC(=O)NCCN4CCN(CCc5ccccc5)CC4)nn3c2C)cc1` belongs 294 nM; to `Cc1ccc(Cc2c(C)nc3nc(SCC(=O)NCCN4CCOCC4)nn3c2C)cc1`, 312 nM; to `Cc1ccc(Cc2c(C)nc3nc(SCC(=O)NCCN4CCCCCC4)nn3c2C)cc1`, 191 nM.

For orientation: IC50 means the concentration at which inhibition is half-maximal.
